Holding throughout (type): functional
One assay concerns DU-145. As to the kind of experiment: Growth inhibition of human DU145 cells after 48 hrs by SRB assay. Particulars: DU-145, 48 h. Put shortly:
(§1)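 Cells seeded in 5% fetal bovine serum/RPMI1640 and incubated 24 h before serial compound dilutions were added. After 48 h exposure, cells were fixed with trichloroacetic acid and stained with sulforhodamine B (NCI standard SRB protocol), and optical density was read. GI50, the concentration causing 50% reduction in net protein increase, was calculated from the optical density data; values reported in µg/mL.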
For orientation: In SRB staining, fixed cells bind dye roughly in proportion to their protein.

The next assay relates to MCF7. As to the kind of experiment: Growth inhibition of human MCF7 cells after 48 hrs by SRB assay. Particulars: MCF7, 48 h. Put shortly:
as §1

Another assay deals with BXPC-3. Nature of the assay: Growth inhibition of human BXPC3 cells after 48 hrs by SRB assay. The conditions noted are these: BXPC-3, 48 h. Put shortly:
as §1

For the next assay, the system named is NCI-H460. As to the kind of experiment: Growth inhibition of human NCI-H460 cells after 48 hrs by SRB assay. The conditions noted are these: NCI-H460, 48 h. The method, boiled down:
as §1

The test system of another assay is SF-268. As to the kind of experiment: Growth inhibition of human SF268 cells after 48 hrs by SRB assay. The conditions noted are these: SF-268, 48 h. Put shortly: as §1
In a further assay the test system is KM-20L2. As to the kind of experiment: Growth inhibition of human KM20L2 cells after 48 hrs by SRB assay. Particulars: KM-20L2, 48 h. The method, boiled down:
as §1

Structures are written as SMILES. In brackets after ≈: the same amount, converted by molar mass. Bounds are passed on as bounds.

On to `COc1ccc2c3c(cc4ccccc4c13)N(C)C(=O)C2=O`, for which the GI50 (as a rule, the concentration giving 50% growth inhibition) amounted to 1.3 µg/mL (≈ 4.46 µM) with DU-145; 0.66 µg/mL (≈ 2.27 µM) in the assay on MCF7; 1.6 µg/mL (≈ 5.49 µM) with BXPC-3; 0.46 µg/mL (≈ 1.58 µM) in the assay on NCI-H460; 0.42 µg/mL (≈ 1.44 µM) in the assay on SF-268; 0.82 µg/mL (≈ 2.81 µM) in the assay with KM-20L2.

On to `COc1cc2c3c(cc4ccccc4c3c1OC)N(C)C(=O)C2=O` [CEPHARADIONE B], for which the GI50 in the assay with DU-145 is 36.1 µg/mL (≈ 112 µM); in the assay on MCF7, greater than 10 µg/mL; with BXPC-3, greater than 10 µg/mL; in the assay on NCI-H460, greater than 10 µg/mL; in the assay on SF-268 it was 22.8 µg/mL (≈ 71 µM); in the assay with KM-20L2, greater than 10 µg/mL.

For the molecule `CN1C(=O)C(=O)c2cc3c(c4c2c1cc1ccccc14)OCO3` [CEPHARADIONE A], the GI50 in the assay on DU-145 is 4.3 µg/mL (≈ 14.1 µM); with MCF7 it was 6.3 µg/mL (≈ 20.6 µM); in the assay on BXPC-3 it was greater than 10 µg/mL; in the assay on NCI-H460, 2.5 µg/mL (≈ 8.19 µM); in the assay on SF-268, 2.9 µg/mL (≈ 9.5 µM); in the assay on KM-20L2, 17.3 µg/mL (≈ 56.7 µM).

As for `Cc1cc2c3c(cc4ccccc4c3c1C)N(C)C(=O)C2=O`, the GI50 in the assay on DU-145 is greater than 10 µg/mL; in the assay on MCF7 it was 8.4 µg/mL (≈ 29 µM); in the assay with BXPC-3 it was greater than 10 µg/mL; in the assay with NCI-H460, 2.3 µg/mL (≈ 7.95 µM); in the assay on SF-268 it was 0.7 µg/mL (≈ 2.42 µM); in the assay on KM-20L2 it was 4.2 µg/mL (≈ 14.5 µM).

In the case of `CCOc1ccc2c3c(cc4ccccc4c13)N(C)C(=O)C2=O`, the GI50 in the assay on DU-145, in the assay on MCF7, in the assay on BXPC-3, in the assay with NCI-H460, in the assay on SF-268 and with KM-20L2 was greater than 10 µg/mL throughout.

The values above are taken from ChEMBL document CHEMBL1149665, “Synthesis and biological evaluation of cepharadiones A and B and related dioxoaporphines” (2007).
